Only some compounds are listed: those with a hit (about 3.7% of all), similar ones and a draw of the others.
KCNQ1 act: potentiators or activators of human KCNQ1 potassium channel; B-score at 10 µM; P51787; actives 0.35% (n = 310,000); CHO-K1 KCNQ1, thallium flux FluxOR fluorescence; hits give high values;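 active = fluorescence ratio B-score, a plate-corrected score, at least three library SD, with initial intensity B-score within 5 SD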
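Test system: CHO-K1 cells stably expressing KCNQ1 / Medium: assay buffer / Also added: depolarizing K+/Tl+ stimulus, K2SO4 and Tl2SO4 each 12.5 mM in 5x stock / Incubation: 90 min dye loading and 20 min compound exposure, both at room temperature / Signal: thallium influx via FluxOR fluorescence, kinetic imaging / Evaluation: B score of baseline-normalized fluorescence ratio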
KCNK3 block: human KCNK3 channel inhibition, primary screen; O14649; CHO-KCNK3 thallium flux, FluxOR fluorescence; hits give low values; B-score at 10 µM; actives 0.84% (n = 340,000); AID 602410;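 active = B-score under library mean minus 4 SD, starting fluorescence ratio at most library mean plus 5 SD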;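 note: more negative B-score means stronger inhibition of thallium flux through KCNK3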
Target sequence (O14649 whole entry, looked up): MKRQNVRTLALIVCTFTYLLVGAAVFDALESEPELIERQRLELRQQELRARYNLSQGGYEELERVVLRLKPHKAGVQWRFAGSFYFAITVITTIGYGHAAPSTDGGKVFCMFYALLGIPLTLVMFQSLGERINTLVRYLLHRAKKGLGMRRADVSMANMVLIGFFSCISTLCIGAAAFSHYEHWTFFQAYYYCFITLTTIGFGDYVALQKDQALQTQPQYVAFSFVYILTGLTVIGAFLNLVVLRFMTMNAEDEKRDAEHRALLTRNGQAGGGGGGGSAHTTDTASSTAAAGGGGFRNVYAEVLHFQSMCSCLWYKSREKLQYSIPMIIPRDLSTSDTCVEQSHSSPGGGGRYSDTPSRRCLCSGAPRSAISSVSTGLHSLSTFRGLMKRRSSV
KCNK9 inh: inhibitors of human KCNK9 two-pore domain potassium channel | Q9NPC2 | actives 1.2% (n = 310,000) | B-score at 10 µM | HEK293 KCNK9, FluxOR thallium flux fluorescence; hits give low values | AID 488922;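 active = ratio B-score over 3 SD below the library mean, with starting fluorescence within 5 SD of its mean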;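 note: negative B-score means less thallium flux so channel inhibition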
hERG protect: shields human hERG channel from block by proarrhythmic agents | CHO-hERG, FluxOR thallium flux, dofetilide IC70 present | activation (rescue from dofetilide block), less the hit threshold, % at 10 µM | actives 0.51% (n = 310,000) | AID 1511;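 active = activation above the mean of controls blocked by dofetilide plus 5 SD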;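 note: thallium influx through hERG after potassium depolarization seen as dye fluorescence rise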
KCNQ1 inh: inhibitors of human KCNQ1 potassium channel; P51787; CHO-K1 KCNQ1, FluxOR thallium flux fluorescence; hits give high values; B-score at 10 µM; actives 1.3% (n = 310,000);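 active = compounds whose thallium flux B-score, printed positive for inhibition, exceeds three library SD while starting fluorescence stays within three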;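 note: channel opened by potassium depolarization with thallium stimulus after 20 min compound exposure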
Kir21 inh: Kir2.1 (mouse) channel inhibition | HEK293-Kir2.1, FluxOR thallium flux fluorescence; hits give low values | B-score at 10 µM | actives 0.85% (n = 310,000);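 active = fluorescence ratio B-score at or below minus 3 SD of library scores, with starting-brightness B-score within 2 SD, cut at about -4.2 in these data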;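 note: channel flux triggered by added potassium and thallium sulfate stimulus; B-score of peak minus minimum fluorescence over baseline after thallium stimulus; more negative B-score means stronger Kir2.1 block with less thallium influx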
Target sequence (P35561 whole entry, looked up): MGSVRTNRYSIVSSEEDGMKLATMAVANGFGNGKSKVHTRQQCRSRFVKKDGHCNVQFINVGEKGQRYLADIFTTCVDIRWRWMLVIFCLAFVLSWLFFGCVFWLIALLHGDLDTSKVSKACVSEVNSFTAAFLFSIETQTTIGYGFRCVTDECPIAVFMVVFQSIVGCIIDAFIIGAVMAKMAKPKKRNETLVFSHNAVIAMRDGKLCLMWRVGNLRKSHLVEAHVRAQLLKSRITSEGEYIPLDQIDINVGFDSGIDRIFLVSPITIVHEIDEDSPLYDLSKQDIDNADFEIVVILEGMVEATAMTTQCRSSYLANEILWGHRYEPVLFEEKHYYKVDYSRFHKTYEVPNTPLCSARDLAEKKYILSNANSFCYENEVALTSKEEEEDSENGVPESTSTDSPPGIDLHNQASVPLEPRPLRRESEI
KCNQ1 block val: reconfirmed blocker of the human KCNQ1 potassium channel; shares compounds with KCNQ1 inh; KCNQ1 cell line, FluxOR thallium flux fluorescence; inhibition, % at 10 µM; actives 93% (n = 1,600); AID 588353;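 active = primary screen active, with duplicate mean exceeding buffer control mean plus 3 SD of buffer wells, cut at about 28% in these data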
CHO Tl flux: activity in parental CHO cells lacking KCNQ1; AID 588366; shares compounds with KCNQ1 inh; actives 21% (n = 1,600); fluorescence ratio (Tl flux) at 10 µM; parental CHO-K1, FluxOR thallium flux fluorescence ratio; hits give low values; zero means no signal rise above baseline;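 active = mean of duplicate thallium-flux fluorescence ratios in parental host cells more than 5 SD below the buffer control mean, cut at about 0.38 in these data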;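 note: ratio is peak minus minimum fluorescence divided by baseline fluorescence; actives read low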
KCNQ1 APC inh: human KCNQ1 inhibition validated by electrophysiology; KCNQ1-CHO cells, automated patch clamp current; actives 20% (n = 490); calls only at 10 µM; shares compounds with KCNQ1 inh;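 active = KCNQ1 current drop exceeding 3 SD of negative control wells, seen in both duplicate runs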;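 note: steady state current during a 2 s step from -80 to +40 mV; negative values mean current inhibition and positive values mean potentiation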
KCNQ2 inh: selectivity of KCNQ1 inhibitors: inhibition of rat KCNQ2 channel. AID 651746. shares compounds with KCNQ1 inh. actives 71% (n = 1,600). KCNQ2 cells, FluxOR thallium flux fluorescence. inhibition, % at 10 µM;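 active = mean percent inhibition of the KCNQ2 thallium signal more than 5 SD above the buffer-only control wells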;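 note: KCNQ2 expressed in CHO cells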
KCNQ1-KCNE1 inh: human KCNQ1/KCNE1 inhibition in KCNQ1 specificity screen; AID 652147; shares compounds with KCNQ1 inh; KCNQ1/KCNE1 cells, FluxOR thallium flux fluorescence; actives 77% (n = 1,600); inhibition, % at 10 µM;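 active = mean percent inhibition of duplicate wells above the buffer-only control mean plus 3 SD of those controls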
KCNK9 block conf: human KCNK9 inhibitor confirmation. shares compounds with KCNK9 inh. AID 492992. inhibition, % at 10 µM. HEK293 KCNK9 cells, FluxOR thallium flux fluorescence. actives 43% (n = 4,900);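 active = thallium signal inhibited by more than 5 SD of the compound-free buffer control wells, on both duplicate plates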
Kir21 sel: mouse Kir2.1 off-target activity of KCNK9 modulators; shares compounds with KCNK9 inh; Kir2.1 cells, FluxOR thallium flux fluorescence; inhibition, % at 10 µM; actives 4% (n = 4,900); AID 492993;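 active = thallium signal drop more than 5 SD beyond the mean of the no-compound control wells, seen in both duplicate plates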;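 note: signal is fluorescence rise after thallium addition divided by baseline fluorescence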
HEK293 Tl ctr: non-induced cell nonspecific activity of KCNK9 modulators; non-induced KCNK9-HEK293, FluxOR thallium flux; shares compounds with KCNK9 inh; AID 492997; inhibition, % at 10 µM; actives 40% (n = 4,900);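 active = thallium signal drop beyond 5 SD of the untreated control mean, on both duplicate plates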
Hits are given with their value; – = inactive; · = no result given; + = active, no number.

SMILES	KCNQ1 act	KCNK3 block	KCNK9 inh	hERG protect	KCNQ1 inh	Kir21 inh	KCNQ1 block val	CHO Tl flux	KCNQ1 APC inh	KCNQ2 inh	KCNQ1-KCNE1 inh	KCNK9 block conf	Kir21 sel	HEK293 Tl ctr
Cc1ccc(N(Cc2cc3cccc(C)c3[nH]c2=O)S(=O)(=O)c2ccccc2)c(C)c1	–	–	–	–	–	–	·	·	·	·	·	–	–	–
Cc1nccc(-c2ccc(-n3cnc4ccccc43)cc2)n1	–	–	–	–	–	–	·	·	·	·	·	–	–	–
COc1ccc(NC(=O)CN2CCN(C3c4ccccc4-c4ccccc43)CC2)c(OC)c1	–	–	-17.4	–	8	–	60.0	–	·	78.7%	98.5%	38.5%	–	34.5%
CC(C)CC(=O)Nc1cccc(-c2csc(-c3ccccc3)n2)c1	–	–	-13.8	–	18	–	148.0	0.346	·	–	+	67.0%	–	31.5%
CCOC(=O)c1nnn(-c2nonc2-n2cccc2)c1CN1CCC(C)CC1	–	-9.12	-9.3	–	6	–	87.5	–	·	71.3%	128.5%	–	–	32.0%
COc1ccc(-c2cc3nc(-c4ccccc4)cc(N4CCCC(O)C4)n3n2)cc1 (stereo not drawn)	–	–	–	–	9	–	104.5	–	–	112.0%	184.0%	–	–	–
COc1ccc(-c2sc(Nc3ccccc3)n[n+]2-c2ccc(F)cc2)cc1Br	–	–	–	–	–	–	·	·	·	·	·	·	·	·
COC(=O)c1ccc(Cl)c(NC(=O)NC23CC4CC(CC(C4)C2)C3)c1	–	–	–	–	10	–	131.0	–	·	108.3%	170.5%	·	·	·
COc1cccc(NC(=O)CN(C)C(=O)C(CCSC)NC(=O)c2ccco2)c1 (stereo not drawn)	·	–	·	·	·	·	·	·	·	·	·	·	·	·
Cc1ccsc1/C=N/NC(=O)c1cccs1	–	–	–	–	–	–	·	·	·	·	·	·	·	·
Cc1c(C(=O)N2CCCCC2)c(S(=O)(=O)N2CCc3ccccc32)c(C)n1C	–	–	–	–	–	–	·	·	·	·	·	·	·	·
Cc1ccc(CN2CCN(/N=C/C=C/c3ccccc3[N+](=O)[O-])CC2)cc1	–	–	–	–	–	–	·	·	·	·	·	–	–	–
COc1ccc(C(=O)CC(=O)C(=O)Nc2ccc(OC)c(Cl)c2)cc1	–	–	-6.68	–	15	–	–	–	·	–	–	·	·	·
O=C1c2cccc(OCc3ccc(F)cc3)c2CCN1Cc1ccc(F)cc1	–	–	-15.1	–	6	–	126.0	–	–	115.0%	148.5%	66.0%	–	–
Oc1ccc(O)c(/C(=N/Nc2ccccc2)c2ccccc2)c1	–	·	–	–	–	–	·	·	·	·	·	·	·	·
O=C(NCCNc1ccc([N+](=O)[O-])cc1C(F)(F)F)c1cccc(F)c1	–	–	–	–	–	–	·	·	·	·	·	–	–	–
Cc1ccc(N2CCN(C(=O)c3cc(COc4c(C)cccc4C)on3)CC2)c(C)c1	–	–	–	–	7	–	85.5	–	·	113.0%	108.0%	–	–	–
CCOc1cc(N2CCOCC2)c(OCC)cc1NC(=O)COC(=O)c1ccc([N+](=O)[O-])o1	·	–	·	·	·	·	·	·	·	·	·	·	·	·
S=C(c1ccc(-c2cccc(Cl)c2)o1)N1CCCCC1	–	–	-8.8	–	6	–	92	–	–	87%	100%	32%	–	32%
O=C(Nc1ccc(OC(=O)c2cccs2)cc1)c1ccco1	–	–	–	–	–	–	·	·	·	·	·	·	·	·
CO/N=C(/C)CCS(=O)(=O)c1ccccc1	–	–	–	–	–	–	·	·	·	·	·	·	·	·
N#CCC(=O)Nc1ccc(C(=O)OCC(=O)Nc2ccccc2Sc2ccccc2)cc1	–	–	-9.05	–	6	–	99.0	–	+	90.7%	153.0%	50.5%	–	33.5%
CCCCCCCCCn1ccc(=N)cc1	–	–	–	–	7	–	70.5	–	·	70.7%	–	·	·	·
CCN(CC)CCn1c(N)cc(=O)[nH]c1=O	–	–	–	–	–	–	·	·	·	·	·	·	·	·
CC1Sc2ccc(S(=O)(=O)N3CCC(C(=O)NCC(C)c4ccccc4)CC3)cc2NC1=O (stereo not drawn)	–	–	–	–	7	–	56	–	·	–	–	·	·	·
SMILES	KCNQ1 act	KCNK3 block	KCNK9 inh	hERG protect	KCNQ1 inh	Kir21 inh	KCNQ1 block val	CHO Tl flux	KCNQ1 APC inh	KCNQ2 inh	KCNQ1-KCNE1 inh	KCNK9 block conf	Kir21 sel	HEK293 Tl ctr
Nc1c(C(=O)c2ccccc2)sc2nsc(SCCN3CCCC3)c12	–	–	–	–	8	–	107.5	0.208	·	–	143.5%	45.0%	35.5%	73.0%
COC(=O)CSc1nc(C2CC2)cc(C(F)(F)F)c1C#N	–	–	–	–	–	–	·	·	·	·	·	·	·	·
CC(C)c1cc(C(=O)N2CCCC(C(=O)c3ccc4ccccc4c3)C2)on1 (stereo not drawn)	–	–	–	–	6	–	–	–	·	91%	35%	–	–	–
Cc1ccccc1CN1CCN(S(=O)(=O)c2ccc(Cl)s2)CC1	–	–	–	–	6	–	90.0	0.37	·	122.3%	118.5%	–	–	29.0%
Clc1ccc(-c2cc3ccccc3nc2N2CCOCC2)cc1	–	–	–	–	11	–	130.0	–	·	97.7%	182.0%	–	–	28.0%
CNC(=O)c1ccc(NC(=O)C2CCN(c3ncnc4sc(C)c(C)c34)CC2)cc1	–	–	–	–	–	–	·	·	·	·	·	·	·	·

Screening data from PubChem.
